Laboratory results taken from ChEMBL document CHEMBL5360543, “Designed multiple ligands for the treatment of type 2 diabetes mellitus and its complications: Discovery of (5-arylidene-4-oxo-2-thioxothiazolidin-3-yl)alkanoic acids active as novel dual-targeted PTP1B/AKR1B1 inhibitors” (Eur J Med Chem, 2023).
Activity calls are given as the source filed them. The rule behind the calls is not given here.

Tests used:
[1] = biological target: T1, Tyrosine-protein phosphatase non-receptor type 2 (Homo sapiens, UniProt P17706); assay: Inhibition of N-terminal polyHis-tagged human recombinant TC-PTPb (1 to 415 residues) expressed in Escherichia coli BL21(DE3)pLysS
T1 sequence (P17706 whole entry): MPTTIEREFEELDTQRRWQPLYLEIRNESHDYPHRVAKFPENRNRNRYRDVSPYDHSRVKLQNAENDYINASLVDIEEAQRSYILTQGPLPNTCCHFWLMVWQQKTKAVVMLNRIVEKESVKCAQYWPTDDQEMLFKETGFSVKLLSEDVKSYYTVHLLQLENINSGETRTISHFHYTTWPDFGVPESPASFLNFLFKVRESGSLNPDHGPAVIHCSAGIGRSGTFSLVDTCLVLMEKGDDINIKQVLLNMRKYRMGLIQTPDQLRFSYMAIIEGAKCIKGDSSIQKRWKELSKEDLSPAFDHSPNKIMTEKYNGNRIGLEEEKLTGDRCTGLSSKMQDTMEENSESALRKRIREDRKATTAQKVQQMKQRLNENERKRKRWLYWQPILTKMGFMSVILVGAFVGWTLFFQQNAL

[2] = biological target: T2, Aldo-keto reductase family 1 member B1 (Homo sapiens, UniProt P15121); assay: Inhibition of human recombinant AKR1B1 expressed in Escherichia coli BL21(DE3)pLysS using L-idose as substrate by NADPH oxidation based absorbance analysis
[3] = biological target: T3, Tyrosine-protein phosphatase non-receptor type 1 (Mus musculus) (UniProt P35821); assay: Inhibition of PTP1B in mouse C2C12 cells assessed as increase in Akt phosphorylation by measuring increase in ratio of pAkt to Akt at 20 uM treated for 15 mins by western blot analysis; type: cell-based
T3 sequence (whole entry): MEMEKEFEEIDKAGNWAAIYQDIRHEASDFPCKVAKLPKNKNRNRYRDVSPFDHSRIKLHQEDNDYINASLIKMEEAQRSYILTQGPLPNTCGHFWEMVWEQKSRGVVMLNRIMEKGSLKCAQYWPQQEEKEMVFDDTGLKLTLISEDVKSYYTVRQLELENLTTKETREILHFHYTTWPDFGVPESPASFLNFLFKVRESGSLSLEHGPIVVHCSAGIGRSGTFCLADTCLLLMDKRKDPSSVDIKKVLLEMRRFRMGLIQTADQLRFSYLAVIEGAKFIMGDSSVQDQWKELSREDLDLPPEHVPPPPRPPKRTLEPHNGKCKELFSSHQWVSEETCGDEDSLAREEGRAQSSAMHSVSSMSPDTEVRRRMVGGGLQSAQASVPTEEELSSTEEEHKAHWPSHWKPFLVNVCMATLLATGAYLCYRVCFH
Procedure, shortened: (§1)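 C2C12 cells starved 24 h, then given 10 nM insulin, 20 µM compound, or both, for 15 min. Washed in cold PBS, lysed in 1X Laemmli buffer, run on SDS-PAGE, blotted to PVDF. Probed with antibodies to phospho-Akt and total Akt, with actin as loading control. Bands quantified; triplicate, mean ± SD (n = 3).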

[4] = biological target: T4, Tyrosine-protein phosphatase non-receptor type 1 (Homo sapiens, UniProt P18031); assay: Mixed non-competitive inhibition of N-terminal polyHis-tagged human PTP1B1 (1 to 303 residues) expressed in Escherichia coli BL21(DE3)pLysS assessed as apparent dissociation constant for ESI complex using pNPP as substrate by Lineweaver-Burk plot analysis
T4 sequence (P18031 whole entry): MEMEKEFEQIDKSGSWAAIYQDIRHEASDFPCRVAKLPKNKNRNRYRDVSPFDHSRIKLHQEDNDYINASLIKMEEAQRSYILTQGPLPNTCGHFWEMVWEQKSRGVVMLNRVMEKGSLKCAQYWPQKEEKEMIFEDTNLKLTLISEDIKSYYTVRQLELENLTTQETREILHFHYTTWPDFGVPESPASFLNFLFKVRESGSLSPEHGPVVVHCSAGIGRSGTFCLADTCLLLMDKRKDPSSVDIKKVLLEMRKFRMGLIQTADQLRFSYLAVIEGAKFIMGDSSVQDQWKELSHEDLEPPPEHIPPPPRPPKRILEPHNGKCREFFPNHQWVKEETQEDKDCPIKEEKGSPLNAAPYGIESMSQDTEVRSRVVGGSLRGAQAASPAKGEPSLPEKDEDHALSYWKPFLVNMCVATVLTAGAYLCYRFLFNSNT
Procedure, shortened: (§2)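 PTP1B initial pNPP hydrolysis rates measured at seven pNPP concentrations (0.5–25 mM) and at least three inhibitor concentrations, in triplicate. Data fitted to Michaelis–Menten; KM and Vmax dependence on inhibitor analysed by Lineweaver–Burk plots.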

[5] = biological target: T3, Tyrosine-protein phosphatase non-receptor type 1 (Mus musculus); assay: Inhibition of PTP1B in mouse C2C12 cells assessed as potentiation of insulin-induced Akt phosphorylation by measuring increase in ratio of pAkt to Akt at 20 uM treated for 15 mins in presence of insulin by western blot analysis; type: cell-based; procedure, shortened: as §1
[6] = system: C2C12; assay: Cytotoxicity against mouse C2C12 cells assessed as reduction in cell viability at 20 uM incubated for 24 hrs by MTT assay; type: toxicity, cell-based; conditions: c2c12, 24 h
Procedure, shortened: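 C2C12 myoblasts were differentiated for 96 h in DMEM with 2% horse serum, then held 24 h in complete medium with 20 µM compound, DMSO vehicle as control. MTT 0.5 mg/mL was added, cells lysed in DMSO, absorbance read, and values normalized to vehicle. Quadruplicate, mean ± SD (n = 4).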

[7] = biological target: T5, Tyrosine-protein phosphatase non-receptor type 1 (Homo sapiens) (UniProt P18031); assay: Reversible inhibition of N-terminal polyHis-tagged human PTP1B1 (1 to 303 residues) expressed in Escherichia coli BL21(DE3)pLysS using pNPP as substrate pretreated with enzyme for 60 mins followed by 400-fold dilution with buffer containing substrate and measured after 15 mins by spectrophotometric analysis; conditions: time 75.0 min
T5 sequence (whole entry): T4 sequence (P18031 whole entry)
Procedure, shortened: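 PTP1B incubated 60 min at 37 °C with saturating inhibitor, then diluted 400-fold into assay buffer containing 2.5 mM pNPP. Stopped after 15 min with 0.2 M KOH; absorbance read at 400 nm. Normalized to enzyme diluted with DMSO; mean ± SEM (n = 3).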

[8] = biological target: T4, Tyrosine-protein phosphatase non-receptor type 1; assay: Mixed non-competitive inhibition of N-terminal polyHis-tagged human PTP1B1 (1 to 303 residues) expressed in Escherichia coli BL21(DE3)pLysS assessed as apparent dissociation constant for EI complex using pNPP as substrate by Lineweaver-Burk plot analysis; procedure, shortened: as §2
[9] = biological target: T4, Tyrosine-protein phosphatase non-receptor type 1; assay: Inhibition of N-terminal polyHis-tagged human PTP1B1 (1 to 303 residues) expressed in Escherichia coli BL21(DE3)pLysS using pNPP as substrate by spectrophotometric analysis
Procedure, shortened: (§3)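 His-tagged human PTP1B (1–303) from E. coli BL21(DE3)pLysS, assayed in 0.075 M β,β-dimethylglutarate pH 7.0 with 1 mM EDTA, 0.1 mM DTT and pNPP. Reaction stopped with 0.1 M KOH; p-nitrophenol read at 400 nm. IC50 from 15–16 inhibitor concentrations in triplicate, normalized to control, fitted by nonlinear regression. Single-point residual activity at 5 µM.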

[10] = biological target: T5, Tyrosine-protein phosphatase non-receptor type 1 (Homo sapiens); assay: Inhibition of N-terminal polyHis-tagged human PTP1B1 (1 to 303 residues) expressed in Escherichia coli BL21(DE3)pLysS assessed as enzyme residual activity using pNPP as substrate at 5 uM by spectrophotometric analysis; procedure, shortened: as §3
[11] = biological target: T2, Aldo-keto reductase family 1 member B1; assay: Ratio of Ki for human recombinant AKR1B1 expressed in Escherichia coli BL21(DE3)pLysS assessed as apparent dissociation constant for EI complex to Ki for human recombinant AKR1B1 expressed in Escherichia coli BL21(DE3)pLysS assessed as apparent dissociation constant for ESI complex
Procedure, shortened: (§4)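 AKR1B1 rates measured at varied L-idose concentrations with and without several inhibitor concentrations, then Lineweaver–Burk analysis. […] Tight binders fitted with the Morrison equation, KM for L-idose taken as 3.8 mM. At least three independent experiments.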

[12] = organism: Homo sapiens; assay: Selectivity index, ratio of IC50 for inhibition of N-terminal polyHis-tagged human recombinant TC-PTPb (1 to 415 residues) expressed in Escherichia coli BL21(DE3)pLysS to IC50 for inhibition of N-terminal polyHis-tagged human PTP1B1 (1 to 303 residues) expressed in Escherichia coli BL21(DE3)pLysS
[13] = biological target: T2, Aldo-keto reductase family 1 member B1; assay: Mixed non-competitive inhibition of human recombinant AKR1B1 expressed in Escherichia coli BL21(DE3)pLysS assessed as apparent dissociation constant for ESI complex using L-idose as substrate by secondary plot analysis; procedure, shortened: as §4
[14] = system: C2C12; assay: Effect on total Akt protein expression in mouse C2C12 cells at 20 uM incubated for 15 mins by SDS-PAGE analysis; type: functional, cell-based; procedure, shortened: as §1
[15] = biological target: T2, Aldo-keto reductase family 1 member B1; assay: Reversible inhibition of human recombinant AKR1B1 expressed in Escherichia coli BL21(DE3)pLysS assessed as recovery of enzyme activity using L-idose as substrate measured after extensive dialysis by NADPH oxidation based absorbance analysis; parameters: scale not given: the % may be the effect or the level left
[16] = system: C2C12; assay: Insulin-mimetic activity in mouse C2C12 cells assessed as stimulation of 2-NBDG uptake at 20 uM pretreated with compound for 15 mins followed by 2-NBDG addition and measured after 3 hrs by flow cytometry; type: functional, cell-based; conditions: time 195.0 min
Procedure, shortened: (§5)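 C2C12 cells serum-starved 24 h, then 15 min with 10 nM insulin, 20 µM compound, or both. Washed, then 3 h in starvation medium containing 40 µM 2-NBDG. Trypsinized, washed, and fluorescence measured by flow cytometry. Quadruplicate; mean fluorescence ± SD.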

[17] = system: C2C12; assay: Insulin-mimetic activity in mouse C2C12 cells assessed as stimulation of 2-NBDG uptake at 20 uM pretreated with compound and insulin for 15 mins followed by 2-NBDG addition and measured after 3 hrs by flow cytometry; type: functional, cell-based; conditions: time 195.0 min; procedure, shortened: as §5
[18] = biological target: T2, Aldo-keto reductase family 1 member B1; assay: Mixed non-competitive inhibition of human recombinant AKR1B1 expressed in Escherichia coli BL21(DE3)pLysS assessed as apparent dissociation constant for EI complex using L-idose as substrate by secondary plot analysis; procedure, shortened: as §4
[19] = system: C2C12; assay: Effect on total Akt protein expression in mouse C2C12 cells at 20 uM incubated for 15 mins in presence of insulin by SDS-PAGE analysis; type: functional, cell-based; procedure, shortened: as §1

IC50 [1] [nM]	IC50 [2] [nM]	inhibition [3]	Ki [4] [nM]	inhibition [5]	inhibition [7]	Ki [8] [nM]	IC50 [9] [nM]	Activity [10] [%]	SMILES	Activity [6]	also measured
9100	60700	Active	2400	Active	Active	600	2900		O=C(O)CCN1C(=O)/C(=C/c2ccc(OCCCCc3ccccc3)cc2)SC1=S	Non-Toxic	
	220							87.6	O=C(O)CN1C(=O)/C(=C/c2ccc(OCCCOc3ccccc3)cc2)SC1=S		
25800	2100	Active	6600	Active	Active	900	3200		O=C(O)CCN1C(=O)/C(=C/c2cccc(OCCCCc3ccccc3)c2)SC1=S	Non-Toxic	Ratio Ki [11]: 2; Ratio IC50 [12]: 8; Ki [13]: 1100 nM; Activity [14]: inactive; Activity [15]: > 90%; Activity [16]: Active; Activity [17]: Active; Ki [18]: 4000 nM; Activity [19]: inactive
	80							100	O=C(O)CN1C(=O)/C(=C/c2cccc(OCCCOc3ccccc3)c2)SC1=S		
	3900							74.4	O=C(O)CCN1C(=O)/C(=C/c2ccc(OCCCOc3ccccc3)cc2)SC1=S		
	1200							67.6	O=C(O)CCN1C(=O)/C(=C/c2cccc(OCCCc3ccccc3)c2)SC1=S		
